Measured values published in ChEMBL document CHEMBL4840368, “Structure-activity relationship and molecular modelling studies of quinazolinedione derivatives MMV665916 as potential antimalarial agent” (Bioorg Med Chem, 2021).

How the values were obtained:
Plasmodium falciparum [1] = assay: Antimalarial activity against chloroquine-resistant Plasmodium falciparum FcB1(CQR)Colombia assessed as parasite growth inhibition; assay type: functional, organism-based
In short: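 Erythrocytic-stage growth inhibition in culture of chloroquine-resistant P. falciparum FcB1 (Columbia). EC50 comes from a 10-point dose-response, run only for compounds above a 60% inhibition cut-off in the 20 μM single-point screen. Values are means of at least two experiments.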

Plasmodium falciparum [2] = assay: Antimalarial activity against chloroquine-resistant Plasmodium falciparum FcB1(CQR)Colombia assessed as parasite growth inhibition at 20 uM relative to control; assay type: functional
In short: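 Single-point screen at 20 μM against erythrocytic stages of chloroquine-resistant P. falciparum FcB1 (Columbia) in culture. Read-out is percent parasite growth inhibition.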

[3] = Cytotoxicity against human AB943 cells; assay type: cell-based
[4] = Selectivity index, ratio of IC50 for human AB943 cells to IC50 for Antimalarial activity against chloroquine-resistant Plasmodium falciparum FcB1(CQR)Colombia; assay type: toxicity; details: read-out: Selectivity Index
Plasmodium falciparum [5] = assay: Antiplasmodial activity against Plasmodium falciparum 3D7; assay type: functional, organism-based
Plasmodium falciparum [6] = assay: Antiplasmodial activity against Plasmodium falciparum K1; assay type: functional, organism-based
Plasmodium falciparum [7] = assay: Antiplasmodial activity against Plasmodium falciparum W2; assay type: functional, organism-based
Plasmodium falciparum [8] = assay: Antiplasmodial activity against Plasmodium falciparum Dd2; assay type: functional, organism-based
Plasmodium falciparum [9] = assay: Antiplasmodial activity against Plasmodium falciparum FCR3; assay type: functional, organism-based
Plasmodium berghei [10] = assay: Antiplasmodial activity against Plasmodium berghei at 5 uM; assay type: functional
Plasmodium berghei [11] = assay: Antiplasmodial activity against luciferase expressing Plasmodium berghei; assay type: functional, organism-based
hERG (KCNH2) = hERG (KCNH2) (Homo sapiens, UniProt Q12809); assay: Inhibition of human ERG at 11 uM
Chain of hERG (KCNH2) (Q12809 whole entry): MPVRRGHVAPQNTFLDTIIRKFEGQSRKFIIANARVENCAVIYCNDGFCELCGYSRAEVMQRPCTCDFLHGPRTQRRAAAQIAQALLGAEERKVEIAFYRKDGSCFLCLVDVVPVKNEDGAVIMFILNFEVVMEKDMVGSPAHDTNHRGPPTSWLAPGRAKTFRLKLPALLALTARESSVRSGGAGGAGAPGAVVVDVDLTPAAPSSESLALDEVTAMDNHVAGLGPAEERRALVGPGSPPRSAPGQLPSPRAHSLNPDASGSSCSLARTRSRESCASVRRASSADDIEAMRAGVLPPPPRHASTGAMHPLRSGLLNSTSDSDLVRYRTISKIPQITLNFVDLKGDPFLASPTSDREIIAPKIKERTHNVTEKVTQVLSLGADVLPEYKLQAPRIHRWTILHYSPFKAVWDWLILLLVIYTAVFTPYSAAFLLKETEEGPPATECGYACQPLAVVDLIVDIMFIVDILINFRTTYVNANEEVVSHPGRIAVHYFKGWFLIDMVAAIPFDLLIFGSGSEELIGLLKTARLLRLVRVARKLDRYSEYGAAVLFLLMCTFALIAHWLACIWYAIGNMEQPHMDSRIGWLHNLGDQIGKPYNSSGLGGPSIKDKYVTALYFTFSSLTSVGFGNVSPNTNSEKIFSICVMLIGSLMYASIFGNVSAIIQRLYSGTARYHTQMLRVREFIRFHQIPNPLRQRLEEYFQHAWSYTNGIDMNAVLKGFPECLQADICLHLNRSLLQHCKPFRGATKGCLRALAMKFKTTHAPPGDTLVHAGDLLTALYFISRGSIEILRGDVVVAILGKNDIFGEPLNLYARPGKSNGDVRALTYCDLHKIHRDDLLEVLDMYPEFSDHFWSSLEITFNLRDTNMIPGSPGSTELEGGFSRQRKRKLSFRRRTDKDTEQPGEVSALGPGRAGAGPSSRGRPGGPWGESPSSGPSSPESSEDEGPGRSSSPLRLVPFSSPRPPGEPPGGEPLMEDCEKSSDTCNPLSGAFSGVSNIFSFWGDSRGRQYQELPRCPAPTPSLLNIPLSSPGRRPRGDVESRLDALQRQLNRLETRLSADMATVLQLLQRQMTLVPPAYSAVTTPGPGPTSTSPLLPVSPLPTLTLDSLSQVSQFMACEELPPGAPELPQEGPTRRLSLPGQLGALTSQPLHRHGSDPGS

[12] = Plasma protein binding in human; assay type: ADME, cell-free; details: read-out: PPB
[13] = Kinetic solubility of compound at pH 7.4; assay type: physicochemical; details: buffer
[14] = Cmax in mouse at 140 micromol/kg, po; assay type: ADME; parameters: route oral, dose 140 µmol/kg; details: in vivo, 140 µmol/kg
[15] = Tmax in mouse at 140 micromol/kg, po; assay type: ADME; details: in vivo, dose 140 µmol/kg
[16] = AUC (0 to 7 hrs) in mouse at 140 micromol/kg, po; assay type: ADME; parameters: time < 7 hr, route oral, dose 140 µmol/kg; details: in vivo, 140 µmol/kg
[17] = MRT (0 to 7 hrs) in mouse at 140 micromol/kg, po; assay type: ADME; details: in vivo, dose 140 µmol/kg

Structure (SMILES)	EC50 (Plasmodium falciparum [1])	inhibition at 20 µM (Plasmodium falciparum [2])	also measured
O=C(CCn1c(=O)[nH]c2ccccc2c1=O)NCc1ccccc1OC(F)F	32000 nM	63.8%	
CC(C)CCNC(=O)CCCn1c(=O)[nH]c2ccccc2c1=O	> 25000 nM		
O=C(CCn1c(=O)[nH]c2ccccc2c1=O)NCc1ccccc1OC(F)(F)F	6800 nM	72.5%	IC50 [3]: > 100000 nM; selectivity ratio [4]: > 14.7
COc1ccccc1CNC(=O)CCn1c(=O)[nH]c2ccc(Br)cc2c1=O		59.8%	
COc1ccccc1CNS(=O)(=O)CCn1c(=O)[nH]c2ccccc2c1=O		21.7%	
COc1ccccc1CNC(=O)CCn1c(=O)[nH]c2ccc(F)cc2c1=O	20000 nM	65.4%	
COc1ccccc1Cn1cc(Cn2c(=O)[nH]c3ccccc3c2=O)nn1		30.5%	
COc1ccccc1CN(C)C(=O)CCn1c(=O)[nH]c2ccccc2c1=O		41.8%	
COc1ccccc1CNC(=O)CCn1c(=O)[nH]c2ccccc2c1=O	400 nM		IC50 [3]: > 100000 nM; selectivity ratio [4]: > 250; EC50 (Plasmodium falciparum [5]): 70 nM; EC50 (Plasmodium falciparum [6]): 70 nM; EC50 (Plasmodium falciparum [7]): 70 nM; EC50 (Plasmodium falciparum [8]): 70 nM; EC50 (Plasmodium falciparum [9]): 70 nM; Activity (Plasmodium berghei [10]): 23%; IC50 (Plasmodium berghei [11]): 44 nM; inhibition at 11 µM (hERG (KCNH2)): 19%; fraction unbound [12]: < 0.05; Kinetic_solubility [13]: Insoluble; Cmax [14]: 21.3 nM; Tmax [15]: 0.25 h; AUC(0-t) at 7 h [16]: 0.0729 µM·h; MRT last [17]: 3.01 h
COc1ccc(CNC(=O)CCn2c(=O)[nH]c3ccccc3c2=O)c(OC)c1		28%	
O=C(CCn1c(=O)[nH]c2ccccc2c1=O)NCc1ccccc1O		17.1%	
COc1ccccc1NC(=O)CCn1c(=O)[nH]c2ccccc2c1=O		53.1%	
O=C(CCCn1c(=O)[nH]c2ccccc2c1=O)NC1CCCC1		21.3%	
COc1ccccc1CNC(=O)CCn1c(=O)[nH]c2cc(F)c(F)cc2c1=O		40.5%	
O=C(CCn1c(=O)[nH]c2ccccc2c1=O)NCc1ccccc1Cl	37500 nM	56%	
O=C(CCn1c(=O)[nH]c2ccccc2c1=O)N1CCc2ccccc2C1		30.6%	
COc1cc(F)ccc1CNC(=O)CCn1c(=O)[nH]c2ccccc2c1=O	5000 nM	74.8%	IC50 [3]: > 100000 nM; selectivity ratio [4]: > 20
COc1ccccc1Cn1cc(CCn2c(=O)[nH]c3ccccc3c2=O)nn1		68.8%	
O=C(CCn1c(=O)[nH]c2ccccc2c1=O)NC1CCCC1		32.9%	
COc1cc(F)c(F)cc1CNC(=O)CCn1c(=O)[nH]c2ccccc2c1=O	11300 nM	68.3%	
COc1ccccc1CCNC(=O)CCn1c(=O)[nH]c2ccccc2c1=O	10100 nM		
O=C(CCn1c(=O)[nH]c2ccccc2c1=O)NCc1nc2ccccc2[nH]1		38.1%	
CCOc1ccccc1CNC(=O)CCn1c(=O)[nH]c2ccccc2c1=O	5500 nM	84.7%	IC50 [3]: > 100000 nM; selectivity ratio [4]: > 18.2
COc1ccccc1CCNC(=O)CCCn1c(=O)[nH]c2ccccc2c1=O	7700 nM		
COc1ccccc1CNC(=O)CCn1c(=O)[nH]c2ccsc2c1=O			EC50 (Plasmodium falciparum [5]): 70 nM; EC50 (Plasmodium falciparum [6]): 70 nM; EC50 (Plasmodium falciparum [7]): 70 nM; EC50 (Plasmodium falciparum [8]): 70 nM; EC50 (Plasmodium falciparum [9]): 70 nM; Activity (Plasmodium berghei [10]): 27%; IC50 (Plasmodium berghei [11]): 56 nM; inhibition at 11 µM (hERG (KCNH2)): 5%; fraction unbound [12]: > 0.05; Kinetic_solubility [13]: Soluble
CC(C)CCNC(=O)CCn1c(=O)[nH]c2ccccc2c1=O	> 25000 nM		
Cn1nccc1CNC(=O)CCn1c(=O)[nH]c2ccccc2c1=O		19.9%	
COc1ccccc1CNC(=O)CCCn1c(=O)[nH]c2ccccc2c1=O	16900 nM		
COc1ccccc1CNC(=O)CCn1c(=O)[nH]c2ncccc2c1=O		52.4%	
